Where a SMILES comes first, the peptide text is derived from it. Bridges are numbered along the chain shown (N, C = ends). [ ]: non-standard residue; d: D form. Phe(4-NO2) = N[C@@H](Cc1ccc([N+](=O)[O-])cc1)C(=O)O; Phe(4-Cl) = N[C@@H](Cc1ccc(Cl)cc1)C(=O)O; 2Nal = N[C@@H](Cc1ccc2ccccc2c1)C(=O)O; d2Nal = N[C@H](Cc1ccc2ccccc2c1)C(=O)O

For this test, the species on record is Rattus norvegicus. The test can be described thus: In vitro GH release inhibiting potency on anterior pitutaries from adult male rats, relative to somatostatin. In kind it is functional. In a few lines:
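Rat anterior pituitary cells (adult males, 200-250 g), trypsin/DNase dispersed, plated 2 × 10^5 cells/well, cultured 96 h at 37 °C in serum-supplemented DMEM. After washing, cells were pulsed 3 h at 37 °C with 1 nM GRF(1-29)NH2 ± graded analogue doses in medium 199/1% BSA, quadruplicate wells. Medium GH was measured by double-antibody RIA. Potency relative to somatostatin (=1.0) came from four-point assay (mean of ≥3 experiments) or IC50 comparison.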
`C[C@@H](O)[C@@H]1NC(=O)[C@H](CCCCN)NC(=O)[C@@H](Cc2c[nH]c3ccccc23)NC(=O)[C@H](Cc2ccccc2)NC(=O)[C@@H]2CSSC[C@H](NC1=O)C(=O)NCCCCCCC(=O)N2` (stereo in doubt) displayed a GHI of 0.81. Consider `C[C@@H](O)[C@@H]1NC(=O)[C@H](CCCCN)NC(=O)[C@@H](Cc2c[nH]c3ccccc23)NC(=O)[C@H](Cc2ccc(N)cc2)NC(=O)[C@H](Cc2ccccc2)NC(=O)CCCCCCNC(=O)[C@H](Cc2ccccc2)NC1=O` (stereo in doubt), for which the GHI was found to be 35. In the case of `CC(C)[C@@H]1NC(=O)[C@H](CCCCN)NC(=O)[C@@H](Cc2c[nH]c3ccccc23)NC(=O)[C@H](Cc2ccc(O)cc2)NC(=O)[C@@H](NC(=O)[C@H](N)Cc2ccccc2)CSSC[C@@H](C(=O)N[C@@H](Cc2ccc3ccccc3c2)C(N)=O)NC1=O` (H-[dF]CY[dW]KVC[2Nal]-NH2; disulfide 2-7) it was 0.43; in that of `C[C@H](NC(=O)[C@H](N)Cc1ccccc1)C(=O)N[C@@H](Cc1ccc(O)cc1)C(=O)N[C@H](Cc1c[nH]c2ccccc12)C(=O)N[C@@H](CCCCN)C(=O)N[C@H](C(=O)N[C@@H](C)C(=O)N[C@@H](Cc1ccc2ccccc2c1)C(N)=O)[C@@H](C)O`, 16; in that of `CC[C@@H]1NC(=O)C(CCCCN)NC(=O)[C@@H](Cc2c[nH]c3ccccc23)NC(=O)C(Cc2ccccc2)NC(=O)[C@@H]2CCCN2C(=O)C(Cc2ccccc2)NC1=O` (single isomer, unassigned), 1.25. The compound `CC(C)[C@@H]1NC(=O)[C@H](CCCCN)NC(=O)[C@@H](Cc2c[nH]c3ccccc23)NC(=O)[C@H](Cc2ccc(O)cc2)NC(=O)[C@@H](NC(=O)[C@H](N)Cc2ccc3ccccc3c2)CSSC[C@@H](C(=O)N[C@H](C(=O)O)[C@@H](C)O)NC1=O` returned a GHI of 1.07. For `C[C@@H](O)[C@H](NC(=O)[C@H](Cc1ccccc1)NC(=O)[C@@H](NC(=O)[C@H](CCCCN)NC(=O)[C@@H](Cc1c[nH]c2ccccc12)NC(=O)[C@H](Cc1ccccc1)NC(=O)[C@H](Cc1ccccc1)NC(=O)[C@H](N)Cc1ccccc1)[C@@H](C)O)C(N)=O` (H-[dF]FF[dW]KTFT-NH2) the value was 77; for `C[C@H](NC(=O)[C@H](N)Cc1ccccc1)C(=O)N[C@@H](Cc1ccccc1)C(=O)N[C@H](Cc1c[nH]c2ccccc12)C(=O)N[C@@H](CCCCN)C(=O)N[C@H](C(=O)N[C@@H](C)C(=O)N[C@H](C(N)=O)[C@@H](C)O)[C@@H](C)O` (H-[dF]AF[dW]KTAT-NH2), 2500. In the case of `Cc1ccc2[nH]cc(C[C@@H]3NC(=O)[C@H](Cc4ccccc4)NC(=O)[C@H](Cc4ccccc4)NC(=O)CCCCCCNC(=O)[C@H](Cc4ccccc4)NC(=O)[C@H]([C@@H](C)O)NC(=O)[C@H](CCCCN)NC3=O)c2c1` (stereo in doubt) it was 14; in that of `CC(C)[C@@H]1NC(=O)[C@H](CCCN)NC(=O)[C@@H](Cc2c[nH]c3ccccc23)NC(=O)[C@H](Cc2ccc(O)cc2)NC(=O)[C@H](NC(=O)[C@H](N)Cc2ccc3ccccc3c2)CSSC[C@@H](C(=O)N[C@@H](Cc2ccc3ccccc3c2)C(N)=O)NC1=O`, 4.17; in that of `NCCCCC1NC(=O)[C@@H](Cc2c[nH]c3ccccc23)NC(=O)C(Cc2ccccc2)NC(=O)[C@H](Cc2ccccc2)NC(=O)CCCCCCNC(=O)C(Cc2ccccc2)NC(=O)C2(CCCC2)NC1=O` (single isomer, unassigned), 6.7. For `CC1C(=O)N[C@@H](Cc2ccccc2)C(=O)NC(Cc2c[nH]c3ccccc23)C(=O)N[C@@H](CCCCN)C(=O)NC([C@@H](C)O)C(=O)N[C@@H](Cc2ccccc2)C(=O)N1C` (single isomer, unassigned) the value was 0.29; for `C[C@@H](O)[C@@H]1NC(=O)[C@H](CCCCN)NC(=O)[C@@H](Cc2c[nH]c3ccccc23)NC(=O)[C@H](Cc2ccc([N+](=O)[O-])cc2)NC(=O)[C@H](Cc2ccccc2)NC(=O)CCCCCCNC(=O)[C@H](Cc2ccccc2)NC1=O` (stereo in doubt), 3.5. In turn, `CC(C)[C@H](NC(=O)[C@H](CCCCN)NC(=O)[C@@H](Cc1c[nH]c2ccccc12)NC(=O)[C@H](Cc1ccc(O)cc1)NC(=O)[C@H](Cc1ccccc1)NC(=O)[C@H](N)Cc1ccccc1)C(=O)N[C@@H](Cc1ccccc1)C(=O)N[C@H](Cc1ccc2ccccc2c1)C(N)=O` (H-[dF]FY[dW]KVF[d2Nal]-NH2) had a GHI of 12500.

Compound `CC(C)[C@H](NC(=O)[C@H](CCCCN)NC(=O)[C@@H](Cc1c[nH]c2ccccc12)NC(=O)[C@H](Cc1ccc(O)cc1)NC(=O)[C@H](Cc1ccccc1)NC(=O)[C@H](N)Cc1ccccc1)C(=O)N[C@@H](Cc1ccccc1)C(=O)N[C@H](Cc1ccccc1)C(N)=O` (H-[dF]FY[dW]KVF[dF]-NH2) returned a GHI of 11100. In the case of `CC(C)[C@H](NC(=O)[C@H](CCCCN)NC(=O)[C@@H](Cc1c[nH]c2ccccc12)NC(=O)[C@H](Cc1ccc(O)cc1)NC(=O)[C@H](C)NC(=O)[C@H](N)Cc1ccc2ccccc2c1)C(=O)N[C@@H](C)C(=O)N[C@H](C(N)=O)[C@@H](C)O` (H-[d2Nal]AY[dW]KVAT-NH2), the GHI came to 435. For `CC(C)[C@@H]1NC(=O)[C@H](CCCCN)NC(=O)[C@@H](Cc2c[nH]c3ccccc23)NC(=O)[C@H](Cc2ccc(O)cc2)NC(=O)[C@H](NC(=O)[C@H](N)C(c2ccccc2)c2ccccc2)CSSC[C@@H](C(=O)N[C@@H](Cc2ccc3ccccc3c2)C(N)=O)NC1=O` the value was 0.91; for `C[C@@H](O)[C@@H]1NC(=O)[C@H](CCCCN)NC(=O)[C@@H](Cc2c[nH]c3ccccc23)NC(=O)[C@H](Cc2ccc(O)cc2)NC(=O)[C@H](Cc2ccccc2)NC(=O)CCCCCCNC(=O)[C@H](Cc2ccccc2)NC1=O` (stereo in doubt), 1.04.

The compound `C[C@@H](O)[C@@H]1NC(=O)[C@H](CCCCN)NC(=O)[C@@H](Cc2c[nH]c3ccccc23)NC(=O)[C@H](Cc2cscn2)NC(=O)[C@H](Cc2ccccc2)NC(=O)CCCCCCNC(=O)[C@H](Cc2ccccc2)NC1=O` (stereo in doubt) displayed a GHI of 5. In turn, `C[C@@H](O)[C@@H]1NC(=O)[C@H](Cc2ccc(N)cc2)NC(=O)[C@H](Cc2cn(C)c3ccccc23)NC(=O)[C@H](Cc2ccccc2)NC(=O)[C@H](Cc2ccccc2)NC(=O)CCCCCCNC(=O)[C@H](Cc2ccccc2)NC1=O` (stereo in doubt) had a GHI of 1.8. Regarding `NCCCC[C@@H]1NC(=O)[C@@H](Cc2c[nH]c3ccccc23)NC(=O)[C@H](Cc2ccc(O)cc2)NC(=O)[C@@H](NC(=O)[C@H](N)Cc2ccccc2)CSSC[C@@H](C(=O)N[C@@H](Cc2ccc3ccccc3c2)C(N)=O)NC(=O)[C@H](CO)NC1=O`, the GHI was determined as 0.03.

Regarding `C[C@@H](O)[C@@H]1NC(=O)C(CCCCN)NC(=O)[C@@H](Cc2c[nH]c3ccccc23)NC(=O)C(Cc2ccccc2)NC(=O)[C@@H]2CCCN2C(=O)C(Cc2ccccc2)NC1=O` (single isomer, unassigned), the GHI amounted to 0.59.

Compound `CC(C)[C@@H]1NC(=O)[C@H](CCCCN)NC(=O)[C@@H](Cc2c[nH]c3ccccc23)NC(=O)[C@H](Cc2ccc(O)cc2)NC(=O)[C@@H](NC(=O)[C@H](N)Cc2ccc3ccccc3c2)CSSC[C@@H](C(=O)N[C@@H](Cc2ccc3ccccc3c2)C(N)=O)NC1=O` (H-[d2Nal]CY[dW]KVC[2Nal]-NH2; disulfide 2-7) came in with a GHI of 11. In the case of `CC(C)[C@H](NC(=O)[C@H](CCCCN)NC(=O)[C@@H](Cc1c[nH]c2ccccc12)NC(=O)[C@H](Cc1ccc(O)cc1)NC(=O)[C@H](C)NC(=O)[C@H](N)Cc1ccc(Cl)cc1)C(=O)N[C@@H](C)C(=O)N[C@H](Cc1ccccc1)C(N)=O` it was 417. `C[C@@H](O)[C@@H]1NC(=O)[C@H](CCCCN)NC(=O)[C@@H](Cc2c[nH]c3ccccc23)NC(=O)[C@H](Cc2ccccc2)NC(=O)[C@@H](NC(=O)[C@H](N)Cc2ccccc2)CSSC[C@@H](C(=O)N[C@@H](Cc2ccc3ccccc3c2)C(N)=O)NC1=O` yielded a GHI of 0.22. For `C[C@@H](O)[C@H](NC(=O)[C@H](CCCCN)NC(=O)[C@@H](Cc1c[nH]c2ccccc12)NC(=O)[C@H](Cc1ccc(O)cc1)NC(=O)[C@H](Cc1ccc(Cl)cc1)NC(=O)[C@H](N)Cc1ccccc1)C(=O)N[C@@H](Cc1ccccc1)C(=O)N[C@@H](Cc1ccc2ccccc2c1)C(N)=O` the value was 100; for `C[C@@H](O)[C@H](NC(=O)[C@H](Cc1ccccc1)NC(=O)[C@@H](NC(=O)[C@H](CCCCN)NC(=O)[C@@H](Cc1c[nH]c2ccccc12)NC(=O)[C@H](Cc1ccc(O)cc1)NC(=O)[C@H](Cc1ccc(Cl)cc1)NC(=O)[C@H](N)Cc1ccc2ccccc2c1)[C@@H](C)O)C(N)=O` (H-[d2Nal][Phe(4-Cl)]Y[dW]KTFT-NH2), 17; for `C[C@@H](O)[C@@H]1NC(=O)[C@H](CCCCN)NC(=O)[C@@H](Cc2c[nH]c3ccccc23)NC(=O)[C@H](Cc2ccccc2)NC(=O)[C@H](Cc2ccccc2)NC(=O)CCCCCCNC(=O)[C@H](Cc2ccccc2)NC1=O` (stereo in doubt), 1.08. Consider `CC(C)[C@@H]1NC(=O)[C@H](CCCCN)NC(=O)[C@@H](Cc2c[nH]c3ccccc23)NC(=O)[C@H](Cc2c[nH]c3ccccc23)NC(=O)[C@H](NC(=O)[C@H](N)Cc2ccccc2)CSSC[C@@H](C(=O)N[C@@H](Cc2ccc3ccccc3c2)C(N)=O)NC1=O`, for which the GHI amounted to 0.2. For `C[C@H]1C(=O)NC(Cc2ccccc2)C(=O)NCCCCCCC(=O)N[C@@H](Cc2ccccc2)C(=O)NC(Cc2ccccc2)C(=O)N[C@H](Cc2c[nH]c3ccccc23)C(=O)NC(CCCCN)C(=O)N1C` (single isomer, unassigned) the value was 50; for `CC(C)[C@H](NC(=O)[C@H](CCCCN)NC(=O)[C@@H](Cc1c[nH]c2ccccc12)NC(=O)[C@H](Cc1ccc(O)cc1)NC(=O)[C@H](Cc1ccc([N+](=O)[O-])cc1)NC(=O)[C@H](N)Cc1ccccc1)C(=O)N[C@@H](Cc1ccccc1)C(=O)N[C@H](C(N)=O)[C@@H](C)O` (H-[dF][Phe(4-NO2)]Y[dW]KVFT-NH2), 159; for `CC(C)[C@H](NC(=O)[C@H](CCCCN)NC(=O)[C@@H](Cc1c[nH]c2ccccc12)NC(=O)[C@H](Cc1ccc(O)cc1)NC(=O)[C@H](C)NC(=O)[C@H](N)Cc1ccccc1)C(=O)N[C@@H](C)C(=O)N[C@@H](Cc1ccc2ccccc2c1)C(N)=O` (H-[dF]AY[dW]KVA[2Nal]-NH2), 15.

For the origin of these results see ChEMBL document CHEMBL1128385, “Three-dimensional quantitative structure-activity relationships of somatostatin analogues. 1. Comparative molecular field analysis of growth hormone release-inhibiting potencies” (J Med Chem, 1995).
